Reference: ChEMBL document CHEMBL3862007, “Synthesis and antimicrobial activity of small cationic amphipathic aminobenzamide marine natural product mimics and evaluation of relevance against clinical isolates including ESBL-CARBA producing multi-resistant bacteria” (Bioorg Med Chem, 2016)

Columns and labels:
Staphylococcus aureus [1] = assay: Antibacterial activity against Staphylococcus aureus clinical isolate after 24 hrs by microdilution method; assay type: functional
Bacillus subtilis = assay: Antibacterial activity against Bacillus subtilis 168 ATCC 23857 after 48 hrs by microdilution method; assay type: functional; conditions: subsp. subtilis str. 168 ATCC 23857, 48 h
Pseudomonas aeruginosa [2] = assay: Antibacterial activity against Pseudomonas aeruginosa PAO1 DSM 19880 (ATCC 15692) after 48 hrs by microdilution method; assay type: functional
[3] = Antibacterial activity against methicillin-resistant Staphylococcus epidermidis RP62A CCUG 31568 (ATCC 35984) after 48 hrs by microdilution method; assay type: functional
How it was run: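 Broth microdilution MIC against the reference-strain panel. Compounds were supplied as HCl salts for aqueous solubility in the test medium. Precipitation in the test buffer is flagged at higher concentrations.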

[4] = Hemolytic activity in human RBC after 1 hr; assay type: ADME, cell-based; conditions: Erythrocyte
Escherichia coli [5] = assay: Antibacterial activity against Escherichia coli clinical isolate after 24 hrs by microdilution method; assay type: functional
Staphylococcus aureus [6] = assay: Antibacterial activity against Staphylococcus aureus ATCC 9144 after 48 hrs by microdilution method; assay type: functional; conditions: ATCC 9144, 48 h
[7] = Selectivity index, ratio of hemolytic EC50 for human RBC to MIC for Staphylococcus aureus ATCC 9144
Escherichia coli [8] = assay: Antibacterial activity against Escherichia coli ATCC 25922 after 48 hrs by microdilution method; assay type: functional; conditions: ATCC 25922, 48 h
[9] = tested on: Corynebacterium glutamicum; assay: Antibacterial activity against Corynebacterium glutamicum ATCC 13032 after 48 hrs by microdilution method; assay type: functional; conditions: ATCC 13032, 48 h
Enterococcus sp. = assay: Antibacterial activity against Enterococcus sp. clinical isolate after 24 hrs by microdilution method; assay type: functional
Klebsiella pneumoniae = assay: Antibacterial activity against Klebsiella pneumoniae clinical isolate after 24 hrs by microdilution method; assay type: functional
Pseudomonas aeruginosa [10] = assay: Antibacterial activity against Pseudomonas aeruginosa clinical isolate after 24 hrs by microdilution method; assay type: functional

CC(C)(C)c1cc(NC(=O)c2ccc(C(=O)NCCCNC(=N)N)cc2)cc(C(C)(C)C)c1.Cl
MIC (Staphylococcus aureus [1]): 4 µg/mL | MIC (Bacillus subtilis): 4 µg/mL | MIC (Pseudomonas aeruginosa [2]): 8 µg/mL | MIC [3]: 8 µg/mL | EC50 [4]: 42 µg/mL | MIC (Escherichia coli [5]): 8 µg/mL | MIC (Staphylococcus aureus [6]): 4 µg/mL | Selectivity Index [7]: 10.5 | MIC (Escherichia coli [8]): 8 µg/mL | MIC [9]: 2 µg/mL | MIC (Enterococcus sp.): 8 µg/mL | MIC (Klebsiella pneumoniae): 16 µg/mL | MIC (Pseudomonas aeruginosa [10]): 8 µg/mL

CC(C)(C)c1cc(C(=O)Nc2cccc(C(=O)NCCCN)c2)cc(C(C)(C)C)c1.Cl
MIC (Bacillus subtilis): 8 µg/mL | MIC (Pseudomonas aeruginosa [2]): 16 µg/mL | MIC [3]: 8 µg/mL | EC50 [4]: 32 µg/mL | MIC (Staphylococcus aureus [6]): 8 µg/mL | Selectivity Index [7]: 4 | MIC (Escherichia coli [8]): 16 µg/mL | MIC [9]: 4 µg/mL

CN(C(=O)c1cc(C(C)(C)C)cc(C(C)(C)C)c1)c1ccc(C(=O)NCCN)cc1
Selectivity Index [7]: 0.3

CN(C(=O)c1cc(C(C)(C)C)cc(C(C)(C)C)c1)c1ccc(C(=O)NCCNC(=N)N)cc1.Cl
MIC (Bacillus subtilis): 16 µg/mL | MIC (Pseudomonas aeruginosa [2]): 128 µg/mL | MIC [3]: 16 µg/mL | EC50 [4]: 243 µg/mL | MIC (Staphylococcus aureus [6]): 16 µg/mL | Selectivity Index [7]: 15.2 | MIC (Escherichia coli [8]): 128 µg/mL | MIC [9]: 4 µg/mL

CC(C)(C)c1cc(C(=O)Nc2ccccc2C(=O)NCCCNC(=N)N)cc(C(C)(C)C)c1.Cl
MIC (Bacillus subtilis): 2 µg/mL | MIC (Pseudomonas aeruginosa [2]): 32 µg/mL | MIC [3]: 2 µg/mL | EC50 [4]: 39 µg/mL | MIC (Staphylococcus aureus [6]): 4 µg/mL | Selectivity Index [7]: 9.8 | MIC (Escherichia coli [8]): 8 µg/mL | MIC [9]: 1 µg/mL

CN(C(=O)c1cc(C(C)(C)C)cc(C(C)(C)C)c1)c1ccc(C(=O)NCCCN)cc1.Cl
MIC (Bacillus subtilis): 128 µg/mL | MIC (Pseudomonas aeruginosa [2]): > 128 µg/mL | MIC [3]: > 128 µg/mL | EC50 [4]: 172 µg/mL | MIC (Staphylococcus aureus [6]): > 128 µg/mL | Selectivity Index [7]: < 1.3 | MIC (Escherichia coli [8]): > 128 µg/mL | MIC [9]: 64 µg/mL

CC(C)(C)c1cc(NC(=O)c2ccc(C(=O)NCCCN)cc2)cc(C(C)(C)C)c1.Cl
MIC (Bacillus subtilis): 8 µg/mL | MIC (Pseudomonas aeruginosa [2]): 16 µg/mL | MIC [3]: 8 µg/mL | EC50 [4]: 28 µg/mL | MIC (Staphylococcus aureus [6]): 8 µg/mL | Selectivity Index [7]: 3.5 | MIC (Escherichia coli [8]): 8 µg/mL | MIC [9]: 4 µg/mL

CN(C)CCNC(=O)c1ccc(NC(=O)c2cc(C(C)(C)C)cc(C(C)(C)C)c2)cc1.Cl
MIC (Bacillus subtilis): 8 µg/mL | MIC (Pseudomonas aeruginosa [2]): > 128 µg/mL | MIC [3]: 8 µg/mL | EC50 [4]: > 16 µg/mL | MIC (Staphylococcus aureus [6]): 16 µg/mL | Selectivity Index [7]: > 1 | MIC (Escherichia coli [8]): 32 µg/mL | MIC [9]: 4 µg/mL

CN(C)CCOC(=O)c1ccc(NC(=O)c2cc(C(C)(C)C)cc(C(C)(C)C)c2)cc1.Cl
MIC (Bacillus subtilis): 4 µg/mL | MIC (Pseudomonas aeruginosa [2]): > 128 µg/mL | MIC [3]: 8 µg/mL | EC50 [4]: 28 µg/mL | MIC (Staphylococcus aureus [6]): 8 µg/mL | Selectivity Index [7]: 3.5 | MIC (Escherichia coli [8]): > 128 µg/mL | MIC [9]: 4 µg/mL

CC(C)(C)c1cc(NC(=O)c2ccc(C(=O)NCCN)cc2)cc(C(C)(C)C)c1.Cl
MIC (Bacillus subtilis): 4 µg/mL | MIC (Pseudomonas aeruginosa [2]): 16 µg/mL | MIC [3]: 8 µg/mL | EC50 [4]: 21 µg/mL | MIC (Staphylococcus aureus [6]): 8 µg/mL | Selectivity Index [7]: 2.6 | MIC (Escherichia coli [8]): 8 µg/mL | MIC [9]: 8 µg/mL

CC(C)(C)c1cc(C(=O)Nc2ccc(C(=O)NCCCNC(=N)N)cc2)cc(C(C)(C)C)c1.Cl
MIC (Bacillus subtilis): 4 µg/mL | MIC (Pseudomonas aeruginosa [2]): 16 µg/mL | MIC [3]: 4 µg/mL | EC50 [4]: 62 µg/mL | MIC (Staphylococcus aureus [6]): 4 µg/mL | Selectivity Index [7]: 15.5 | MIC (Escherichia coli [8]): 8 µg/mL | MIC [9]: 2 µg/mL

CC(C)(C)c1cc(C(=O)Nc2cccc(C(=O)NCCN)c2)cc(C(C)(C)C)c1.Cl
MIC (Bacillus subtilis): 8 µg/mL | MIC (Pseudomonas aeruginosa [2]): 16 µg/mL | MIC [3]: 8 µg/mL | EC50 [4]: 39 µg/mL | MIC (Staphylococcus aureus [6]): 16 µg/mL | Selectivity Index [7]: 2.4 | MIC (Escherichia coli [8]): 16 µg/mL | MIC [9]: 8 µg/mL

CC(C)(C)c1cc(C(=O)Nc2ccc(C(=O)NCCCN)cc2)cc(C(C)(C)C)c1.Cl
MIC (Bacillus subtilis): 4 µg/mL | MIC (Pseudomonas aeruginosa [2]): 32 µg/mL | MIC [3]: 8 µg/mL | EC50 [4]: 31 µg/mL | MIC (Staphylococcus aureus [6]): 8 µg/mL | Selectivity Index [7]: 3.9 | MIC (Escherichia coli [8]): 8 µg/mL | MIC [9]: 4 µg/mL
